Series [1] can be described thus: Cytotoxicity against human TE1 cells assessed as growth inhibition after 72 hrs by CCK8 assay. The series is classed as functional, cell-based, TE-1. The settings on record: Homo sapiens, TE-1, 72 h; read-out: IC50. The procedure, abridged: (§1)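 Exponentially growing cells were trypsinized and seeded at 2 × 10^4 cells/mL (100 µL/well). After 24 h, medium was replaced with compound at 0.5–256 µM (twofold steps). Plates were incubated 72 h at 37 °C, 5% CO2, then with CCK-8 for 4 h. A450 was read. Three independent runs; IC50 given as mean and SD.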

The nature of series [2]: Cytotoxicity against human MCF7 cells assessed as growth inhibition after 72 hrs by CCK8 assay. The class given is functional, cell-based. The settings on record: Homo sapiens, MCF7, 72 h; read-out: IC50. An outline of the steps:
as §1
(Tetrazolium dyes change colour on reduction, which living cells bring about.)

The nature of series [3]: Cytotoxicity against human SW780 cells assessed as growth inhibition after 72 hrs by CCK8 assay. The series is classed as functional, cell-based. The settings on record: Homo sapiens, SW780, 72 h; read-out: IC50. An outline of the steps:
as §1

A short description of series [4]: Cytotoxicity against human MGC803 cells assessed as growth inhibition after 72 hrs by CCK8 assay. The class given is functional, cell-based, MGC-803. The settings on record: Homo sapiens, MGC-803, 72 h; read-out: IC50. An outline of the steps:
as §1

Series [5] is described as follows: Cytotoxicity against human HL-7702 cells assessed as growth inhibition after 72 hrs by CCK8 assay. The class given is toxicity, cell-based, L02. To be noted: human, HL-7702 cells. The procedure, abridged: as §1
Series [6] can be described thus: Cytotoxicity against human GES-1 cells assessed as growth inhibition after 72 hrs by CCK8 assay. The settings on record: human, GES-1 cells. The series is classed as toxicity, cell-based, GES1. The procedure, abridged: as §1

Among the data in ChEMBL document CHEMBL3875153, “Design and synthesis of isatin/triazole conjugates that induce apoptosis and inhibit migration of MGC-803 cells” (Eur J Med Chem, 2016) are IC50 values, retold here.

Molecules are shown by their SMILES.

In general, IC50 refers to the concentration at which inhibition is half-maximal. As for `O=C1C(=O)N(Cc2cn(CC(=O)N3CCCC3)nn2)c2c(Cl)ccc(Cl)c21`, the IC50 in series [1] is 51.6 µM; in series [2], 62.4 µM; in series [3] it was 48.2 µM; in series [4], 14.8 µM. In addition, the IC50 at 72 h was above 128 µM in series [5] and 88.7 µM in series [6].
For the compound `O=C1C(=O)N(Cc2cn(CC(=O)N3CCOCC3)nn2)c2c(Cl)ccc(Cl)c21`, the IC50 in series [1] stood at 119 µM; in series [2] it was 146 µM; in series [3], 113 µM; in series [4] it was 51.7 µM. The IC50 at 72 h in series [5] and in series [6] was above 128 µM throughout.
`O=C1C(=O)N(Cc2cn(CC(=O)N3CCCCC3)nn2)c2c(Cl)ccc(Cl)c21`: the IC50 in series [1] worked out at 40.6 µM; in series [2] it was 34.6 µM; in series [3], 29.7 µM; in series [4], 18.7 µM. The values for the IC50 at 72 h in series [5] and in series [6] were 39.3 µM and 50.7 µM, respectively.
For the compound `CC(C)(C)OC(=O)N1CCN(C(=O)Cn2cc(CN3C(=O)C(=O)c4c(Cl)ccc(Cl)c43)nn2)CC1`, the IC50 in series [1] is 39.2 µM; in series [2] it was 46.9 µM; in series [3], above 128 µM; in series [4], 22 µM. The results for the IC50 at 72 h in series [5] and in series [6] were 42 µM and 84.2 µM, respectively.
For `O=c1[nH]cc(F)c(=O)[nH]1` [FLUOROURACIL], the IC50 was 17.3 µM in series [1], 13.2 µM in series [2], 6.99 µM in series [3] and 10.6 µM in series [4]. Also, the IC50 at 72 h in series [5] is 12.8 µM; in series [6], 13.8 µM.
